This is an account of results in PubChem BioAssay.

As usually defined, the inhibition is the drop in the measured response relative to a control, in per cent.

The source made the active and inactive calls.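 How the source made its calls, unless noted: active means inhibition above 20% together with a positive visual image hit; inconclusive means visual image hit but inhibition not above 20%; inactive means no visual image hit.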

The nature of experiment [1]: inhibitors of TNFa-induced NFkB p65 translocation, primary screen, imaging, HUVEC, MLSMR starter and 10KST1 sets (AID 438).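 Further: compound added about 3h40 before a 20 min TNFalpha stimulation.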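 On inhibition: signal is the nuclear over cytoplasmic p65 intensity ratio per well.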 Particulars: HUVEC TNFa-induced p65 nuclear translocation; cell count: measured here: nuclei count (cytotoxicity indicator), at 2.08 µM; inhibition: at 2 µM, stronger effect = higher value, 0% TNFa-plus-vehicle, 100% no-TNFa wells.
Experiment [2] can be described thus: inhibitors of mutant huntingtin aggregation, primary screen, imaging, exon1htt(103Q)mCFP cells, high-content imaging (AID 483;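 active means visual image review flags a hit and inhibition of aggregation exceeds 20%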;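 further: compound exposure lasted 3 days before fixation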;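 on nuclei count: percent of the per-plate median nuclei count of sample wells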). Particulars: exon1htt(103Q)mCFP cell line, aggregate imaging, at 2 µM; inhibition of aggregation: stronger effect = higher value; nuclei count: measured here: cell count, toxicity.
Experiment [3] can be described thus: inhibitors of E-selectin induction by TNFa, primary screen, imaging, HUVEC, immunofluorescence, MLSMR starter and 10KST1 sets (AID 487;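 active means visually confirmed hit in the image check and inhibition above 20%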;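 on inhibition: signal is fraction of cell area covered by stained E-selectin grains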;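 on nuclei count: 100% = median nuclei count of all wells on the same plate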). To be noted: HUVEC TNFalpha-induced E-selectin immunofluorescence imaging, at 2 µM; inhibition: stronger effect = higher value; nuclei count: measured here: cell number, toxicity.
The target in experiment [4] is Voltage-gated potassium channel subunit beta-2 (Rattus norvegicus) (UniProt P62483). As to the kind of experiment: KvBeta enzyme negative modulators, primary screen, biochemical, NADPH fluorescence (AID 622;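 active means fluorescence slope higher than the sample average by over 3 SD, cut at about -0.22 in these data, passing the limit was not always enough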;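 further: slope of raw intensity against log time taken from 70 to 1610 s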). To be noted: recombinant KvBeta, 4-cyanobenzaldehyde reduction, at 10 µM, stronger effect = higher value.
Chain of Voltage-gated potassium channel subunit beta-2 (Rattus norvegicus) (P62483 whole entry, looked up): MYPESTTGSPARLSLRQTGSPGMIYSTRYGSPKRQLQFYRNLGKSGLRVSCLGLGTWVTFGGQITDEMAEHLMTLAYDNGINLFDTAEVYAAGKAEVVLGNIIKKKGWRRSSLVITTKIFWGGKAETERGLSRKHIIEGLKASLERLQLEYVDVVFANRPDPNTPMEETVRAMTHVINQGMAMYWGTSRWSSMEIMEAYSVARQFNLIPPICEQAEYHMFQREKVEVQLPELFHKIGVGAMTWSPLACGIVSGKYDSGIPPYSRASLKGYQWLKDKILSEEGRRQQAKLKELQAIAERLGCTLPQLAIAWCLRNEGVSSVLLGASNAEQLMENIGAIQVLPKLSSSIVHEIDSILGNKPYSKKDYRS
Experiment [5] shares this target. Put plainly: KvBeta positive modulators, primary screen, biochemical, NADPH fluorescence (AID 623;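 active means NADPH fluorescence slope more negative than the mean of all samples by about 3 SD, 99.7% confidence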;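 further: fluorescence intensity change per second fitted from 20 to 320 s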). Particulars: Recombinant KvBeta, NADPH fluorescence decrease slope, 10 min; at 10 µM; stronger effect = lower value.
The target in experiment [6] is Muscarinic acetylcholine receptor M4 (Homo sapiens) (UniProt P08173). As to the kind of experiment: compounds altering M4/GIRK thallium flux, either direction, primary screen, M4 allosteric agonist project, cell-based, HEK293 M4/GIRK, BTC-AM (AID 625;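 active means fluorescence slope after compound addition differing from the mean of all tested samples at 99.7% confidence, mostly higher but some lower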;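 further: thallium influx through GIRK channels coupled to M4 in HEK293 cells with BTC-AM dye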). Particulars: at 10 µM, actives lie on both sides. In a few lines:
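Material: M4/GIRK1/GIRK2 stable HEK293 cell line. Medium: pH 7.3 thallium assay buffer. Dosing: single compound concentration, 10 µM final. Schedule: 1 h dye loading, 2 min kinetic read. Measured by: kinetic fluorescence with BTC-AM dye. Read-out: post-addition slope, 15–24 s, of baseline-normalized fluorescence. Benchmarks: carbachol and DMSO controls.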

A short description of experiment [7]: inhibitors of Sendai virus-induced IRF3 signaling, primary screen, TLR/RLR signaling modifier project, cell-based, Sendai virus stimulus, luciferase, 10K MLSCN set (AID 602276;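 active means inhibition at or above 50% at 10 µM; inactive means inhibition below 50%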;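 further: firefly luciferase from ISG56 promoter only with Renilla not read in this screen; 0% = Sendai virus plus DMSO and 100% = medium plus DMSO without virus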). Particulars: HEK293 RL24 IRF3 luciferase reporter, at 10 µM, stronger effect = higher value. For orientation: A reporter such as luciferase makes a cellular process visible.
Experiment [8] in a line: inhibitors of poly I:C-induced TLR3 signaling, primary screen, cell-based, poly I:C stimulus, luciferase, 10K MLSCN set (AID 602277;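 active means inhibition of the reporter signal at or above 50%; inactive means inhibition below 50%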). To be noted: HEK293-TLR3 RL24 IRF3 luciferase reporter, at 10 µM, stronger effect = higher value.

Chain of Muscarinic acetylcholine receptor M4 (Homo sapiens) (P08173 whole entry, looked up): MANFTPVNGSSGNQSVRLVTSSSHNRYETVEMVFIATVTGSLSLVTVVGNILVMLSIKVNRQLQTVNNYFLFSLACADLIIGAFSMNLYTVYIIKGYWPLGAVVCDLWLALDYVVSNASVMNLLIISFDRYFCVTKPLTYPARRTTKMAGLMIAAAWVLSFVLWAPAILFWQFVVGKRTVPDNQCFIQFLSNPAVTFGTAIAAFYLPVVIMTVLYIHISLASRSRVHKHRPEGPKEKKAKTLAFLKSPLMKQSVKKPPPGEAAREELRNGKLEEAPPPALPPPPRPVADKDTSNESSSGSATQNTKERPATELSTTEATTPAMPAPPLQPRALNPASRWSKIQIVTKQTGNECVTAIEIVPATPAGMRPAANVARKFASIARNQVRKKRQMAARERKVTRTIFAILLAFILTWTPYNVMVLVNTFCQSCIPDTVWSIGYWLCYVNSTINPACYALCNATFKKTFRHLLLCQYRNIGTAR

As to `O=C(CP(=O)(CO)CO)c1ccc(Cl)cc1`, the cell count in experiment [1] came out at 863. In addition, the inhibition in experiment [1] was -2.9% (inactive); in experiment [3] it was 2.9% (inactive); in experiment [7] it was 3.99% (inactive); in experiment [8], 14.2% (inactive). For the same compound, the inhibition of aggregation in experiment [2] is 18.9% (inactive). Also, the values for the nuclei count in experiment [2] and in experiment [3] were 119% and 126%, respectively. In addition, the fluorescence slope was -0.536 (inactive) in experiment [4] and 0.00425 (inactive) in experiment [6]. Further, the NADPH fluorescence slope in experiment [5] is 4.7e-05 (inactive).

On to `O=C(O)c1c[nH]c2ccc(S(=O)(=O)N3CCN(c4ccc(F)cc4)CC3)cc2c1=O`, for which the cell count in experiment [1] was found to be 423. Further, the inhibition is -1.1% (inactive) in experiment [1], -183% (inactive) in experiment [3], 1.85% (inactive) in experiment [7] and 0.478% (inactive) in experiment [8]. The inhibition of aggregation in experiment [2] is 20.5% (inactive). In addition, the nuclei count in experiment [2] was found to be 87.5%; in experiment [3], 101%. For the same compound, the fluorescence slope in experiment [4] is -0.566 (inactive); in experiment [6], 0.00349 (inactive). Besides, in experiment [5], the NADPH fluorescence slope is 2e-06 (inactive).

`CC(C(=O)NCc1cccnc1)N1C(=O)c2ccccc2C1=O` (centres undefined): in experiment [1], the cell count stood at 783. The inhibition in experiment [1] is 5.5% (inactive); in experiment [3], -39.6% (inactive); in experiment [7], -0.398% (inactive); in experiment [8], 10.3% (inactive). The inhibition of aggregation in experiment [2] was 3.6% (inactive). For the same compound, the nuclei count came to 105% in experiment [2] and 132% in experiment [3]. Moreover, the fluorescence slope was -0.607 (inactive) in experiment [4] and 0.00555 (inactive) in experiment [6]. The NADPH fluorescence slope in experiment [5] was 1.7e-05 (inactive).

On to `Cc1cccc2cc(C(c3nnnn3C(C)(C)C)N3CCN(C(=O)c4ccco4)CC3)c(=O)[nH]c12` (centres undefined), for which the cell count in experiment [1] came out at 283. In addition, the inhibition in experiment [1] is -1.9% (inactive); in experiment [3], -29.9% (inactive); in experiment [7], 13.4% (inactive); in experiment [8] it was 16% (inactive). Moreover, the inhibition of aggregation in experiment [2] is -6.7% (inactive). Moreover, the nuclei count amounted to 96.1% in experiment [2] and 88.4% in experiment [3]. Also, the fluorescence slope in experiment [4] is -0.439 (inactive); in experiment [6], 0.00557 (inactive). For the same compound, the NADPH fluorescence slope in experiment [5] was -5.7e-05 (inactive).

On to `Cc1ccccc1S(=O)(=O)Cc1ccc(C(=O)NCc2cccnc2)o1`, for which the cell count in experiment [1] was determined as 596. Moreover, the inhibition was -2.3% (inactive) in experiment [1], 9.8% (inactive) in experiment [3], 16.7% (inactive) in experiment [7] and 19.4% (inactive) in experiment [8]. Moreover, the inhibition of aggregation in experiment [2] is 9% (inactive). Also, the nuclei count came to 105% in experiment [2] and 112% in experiment [3]. For the same compound, the fluorescence slope in experiment [4] was -0.546 (inactive); in experiment [6] it was 0.00552 (inactive). In addition, the NADPH fluorescence slope in experiment [5] is 4e-05 (inactive).

For `CC(=O)C1=C(O)C(=O)N(Cc2ccco2)C1c1ccc2c(c1)OCO2` (centres undefined), the cell count in experiment [1] came to 403. Besides, the inhibition in experiment [1] is 10.9% (inactive); in experiment [3] it was 7.1% (inactive); in experiment [7], 0.0775% (inactive); in experiment [8] it was 11.9% (inactive). Besides, the inhibition of aggregation in experiment [2] was 1.6% (inactive). For the same compound, the figures for the nuclei count in experiment [2] and in experiment [3] were 104% and 116%, respectively. Further, the fluorescence slope in experiment [4] was -0.513 (inactive); in experiment [6], 0.00429 (inactive). For the same compound, in experiment [5], the NADPH fluorescence slope is -2.5e-05 (inactive).

Take `CCOC(=O)c1[nH]c2ccc(F)cc2c1NC(=O)C(C)N1CCc2cc(OC)c(OC)cc2C1` (centres undefined): the cell count in experiment [1] worked out at 436. The inhibition in experiment [1] is 0.5% (inactive); in experiment [3], 42.5% (inactive); in experiment [7], -0.796% (inactive); in experiment [8], 35.3% (inactive). Also, the inhibition of aggregation in experiment [2] was 15.1% (inactive). In addition, the figures for the nuclei count in experiment [2] and in experiment [3] were 76.9% and 96%, respectively. The fluorescence slope is -0.574 (inactive) in experiment [4] and 0.00265 (inactive) in experiment [6]. Further, the NADPH fluorescence slope in experiment [5] is -3.4e-05 (inactive).

Consider `CC1CCCC(C(=O)OCc2ccccc2)N1` (centres undefined), for which the cell count in experiment [1] turned out to be 551. Besides, the inhibition in experiment [1] is -10.9% (inactive); in experiment [3] it was -120% (inactive); in experiment [7], 13.2% (inactive); in experiment [8], 20.1% (inactive). In addition, the inhibition of aggregation in experiment [2] is -31.2% (inactive). Further, the nuclei count came to 113% in experiment [2] and 122% in experiment [3]. The results for the fluorescence slope in experiment [4] and in experiment [6] were -0.389 (inactive) and 0.00626 (inactive), respectively. Also, the NADPH fluorescence slope in experiment [5] is 3.2e-05 (inactive).

In the case of `CCNc1oc(COc2cccc(C)c2)nc1C#N`, the cell count in experiment [1] was 791. Further, the inhibition in experiment [1] is -2.1% (inactive); in experiment [3], -14.2% (inactive); in experiment [7] it was -43.9% (inactive); in experiment [8], -83.4% (inactive). Besides, in experiment [2], the inhibition of aggregation was 15.8% (inactive). Moreover, the values for the nuclei count in experiment [2] and in experiment [3] were 114% and 111%, respectively. The fluorescence slope was -0.57 (inactive) in experiment [4] and 0.00641 (inactive) in experiment [6]. The NADPH fluorescence slope in experiment [5] is -5e-05 (inactive).

For `COc1ccc(Cn2c(C)nc3c(c2=O)c2nc4ccccc4nc2n3Cc2ccco2)cc1`, the cell count in experiment [1] was 375. Besides, the inhibition in experiment [1] is -0.6% (inactive); in experiment [3], -42.4% (inactive); in experiment [7], 23.6% (inactive); in experiment [8], 9.91% (inactive). The inhibition of aggregation in experiment [2] was -1.8% (inactive). Also, the values for the nuclei count in experiment [2] and in experiment [3] were 100% and 119%, respectively. The fluorescence slope in experiment [4] is -0.368 (inactive); in experiment [6], 0.00431 (inactive). In experiment [5], the NADPH fluorescence slope was -4.4e-06 (inactive).

`COc1cccc(-c2cc(C(F)(F)F)n3nc(N)nc3n2)c1`: the cell count in experiment [1] is 814. In addition, the inhibition is -0.8% (inactive) in experiment [1], 31.9% (inactive) in experiment [3], 6.21% (inactive) in experiment [7] and -0.814% (inactive) in experiment [8]. Further, in experiment [2], the inhibition of aggregation was 18.9% (inactive). Also, the figures for the nuclei count in experiment [2] and in experiment [3] were 90.5% and 98.9%, respectively. Besides, the figures for the fluorescence slope in experiment [4] and in experiment [6] were -0.449 (inactive) and 0.00414 (inactive), respectively. Moreover, the NADPH fluorescence slope in experiment [5] was -5e-05 (inactive).

`COc1ccc(C(C)(C)C)cc1NC(=O)Nc1ccc2c(c1)OCO2`: the cell count in experiment [1] was determined as 433. For the same compound, the inhibition in experiment [1] is 2.7% (inactive); in experiment [3] it was -13.1% (inactive); in experiment [7] it was -6.55% (inactive); in experiment [8] it was -2.75% (inactive). In addition, the inhibition of aggregation in experiment [2] was 7.4% (inactive). For the same compound, the values for the nuclei count in experiment [2] and in experiment [3] were 102% and 96.8%, respectively. Moreover, the fluorescence slope in experiment [4] was -0.577 (inactive); in experiment [6], 0.0063 (inactive). In addition, in experiment [5], the NADPH fluorescence slope was -8.3e-06 (inactive).

Turning to `c1csc(-c2nc3nc4ccccc4nc3n2Cc2ccc3c(c2)OCO3)c1`, in experiment [1], the cell count came out at 837. Further, the inhibition in experiment [1] was 1.7% (inactive); in experiment [3] it was -9.5% (inactive); in experiment [7], -28.9% (inactive); in experiment [8] it was -79.4% (inactive). Besides, the inhibition of aggregation in experiment [2] was -18.6% (inactive). Further, the nuclei count in experiment [2] stood at 114%; in experiment [3], 108%. In addition, the fluorescence slope in experiment [4] was -0.405 (inactive); in experiment [6], 0.00582 (inactive). Besides, in experiment [5], the NADPH fluorescence slope was -4.1e-05 (inactive).

On to `COc1nc(OC)nc(N2CCC(C(=O)NC3CCCCCC3)CC2)n1`, for which, in experiment [1], the cell count is 462. The inhibition in experiment [1] is 7.8% (inactive); in experiment [3], -6% (inactive); in experiment [7] it was -10% (inactive); in experiment [8] it was -8.66% (inactive). Besides, in experiment [2], the inhibition of aggregation is 6.7% (inactive). Besides, the nuclei count was 87.3% in experiment [2] and 110% in experiment [3]. Further, the fluorescence slope in experiment [4] was -0.469 (inactive); in experiment [6], 0.00646 (inactive). Further, the NADPH fluorescence slope in experiment [5] is 6.4e-05 (inactive).
